Reference: ChEMBL document CHEMBL2069242, “Structure and activity relationship in the (S)-N-chroman-3-ylcarboxamide series of voltage-gated sodium channel blockers” (Bioorg Med Chem Lett, 2012)
Converted amounts (≈) assume the structure as drawn. The source made the active and inactive calls. No cut-off for these calls is given here.

Assays:
[1] = test system: Rattus norvegicus; experiment: Dose normalized AUC in Sprague-Dawley rat at 10 umol/kg, po; format: ADME, organism-based; settings: in vivo
How it was run: (§1)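 Rat pharmacokinetics used fasted male Sprague–Dawley rats, three animals per administration route per compound. The intravenous dose was 3 µmol/kg, with a separate oral arm.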

[2] = biological target: Serotonin (5-HT) receptor (Homo sapiens) (UniProt P30939+P41595+Q13639+P28222+P46098+P08908+P28221+P28223+P28335+P28566+P34969+P50406+P47898+A5X5Y0+O95264+Q70Z44+Q8WXA8); experiment: Activity at 5HT receptor; format: protein assay
[3] = test system: Liver microsomes; experiment: Intrinsic clearance in human liver microsomes assessed per ug of protein; format: ADME, Microsome
[4] = Half life in Sprague-Dawley rat at 3 umol/kg, iv; format: ADME, organism-based; settings: in vivo; how it was run: as §1
[5] = Cmax in Sprague-Dawley rat at 10 umol/kg, po; format: ADME, organism-based; set-up: dose 10 umol/kg, route oral; settings: in vivo; how it was run: as §1
[6] = biological target: 5-hydroxytryptamine receptor 1B (Homo sapiens) (UniProt P28222); experiment: Activity at 5HT1B receptor
Chain of 5-hydroxytryptamine receptor 1B (Homo sapiens) (P28222 whole entry): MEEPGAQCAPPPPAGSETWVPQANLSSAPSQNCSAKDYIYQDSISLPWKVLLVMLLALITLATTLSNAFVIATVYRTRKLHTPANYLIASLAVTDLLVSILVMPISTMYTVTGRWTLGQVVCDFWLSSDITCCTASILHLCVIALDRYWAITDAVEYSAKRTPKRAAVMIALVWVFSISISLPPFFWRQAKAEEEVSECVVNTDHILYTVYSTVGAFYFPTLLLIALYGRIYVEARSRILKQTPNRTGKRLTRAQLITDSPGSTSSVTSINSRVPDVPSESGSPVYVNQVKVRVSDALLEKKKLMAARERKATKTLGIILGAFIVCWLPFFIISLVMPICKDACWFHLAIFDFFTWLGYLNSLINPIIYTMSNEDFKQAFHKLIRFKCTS

[7] = biological target: T1, Sodium-dependent dopamine transporter (Homo sapiens, UniProt Q01959); experiment: Displacement of [125I]RTI-55 from DAT at 10 uM
T1 sequence (Q01959 whole entry): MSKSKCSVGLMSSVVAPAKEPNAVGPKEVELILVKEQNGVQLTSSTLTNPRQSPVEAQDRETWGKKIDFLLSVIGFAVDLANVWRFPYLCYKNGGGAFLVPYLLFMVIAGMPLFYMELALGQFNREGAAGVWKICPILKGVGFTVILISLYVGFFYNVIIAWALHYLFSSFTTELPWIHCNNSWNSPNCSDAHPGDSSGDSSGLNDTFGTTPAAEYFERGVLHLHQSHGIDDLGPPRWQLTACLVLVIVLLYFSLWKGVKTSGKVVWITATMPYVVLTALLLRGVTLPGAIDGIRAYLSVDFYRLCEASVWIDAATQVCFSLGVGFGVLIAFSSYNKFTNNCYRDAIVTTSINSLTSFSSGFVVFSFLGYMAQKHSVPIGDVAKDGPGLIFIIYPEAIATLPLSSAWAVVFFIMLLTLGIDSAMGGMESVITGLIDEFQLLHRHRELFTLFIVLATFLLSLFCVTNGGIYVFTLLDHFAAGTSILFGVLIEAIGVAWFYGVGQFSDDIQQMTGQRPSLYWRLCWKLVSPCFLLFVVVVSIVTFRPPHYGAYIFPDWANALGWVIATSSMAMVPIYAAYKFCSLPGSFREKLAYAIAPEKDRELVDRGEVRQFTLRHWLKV

[8] = biological target: Sodium channel protein type 9 subunit alpha (Homo sapiens, UniProt Q15858); experiment: Inhibition of human NaV1.7 expressed in HEK293 cells by whole-cell voltage clamp assay; format: cell-based
How it was run: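 Human NaV1.7 α-subunit stably expressed in HEK293 cells. Currents were recorded by perforated whole-cell automated planar patch clamp (IonWorks Quattro) in D-PBS external solution with 5.5 mM glucose. Cells were held at −65 mV, and a train of eight 30 ms steps to −20 mV at 3 Hz was applied. Half-log serial dilutions were made in DMSO, giving 0.3% DMSO in the recording solution.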

[9] = biological target: T2, Growth hormone secretagogue receptor type 1 (Homo sapiens, UniProt Q92847); experiment: Displacement of [125I]ghrelin from GHS receptor at 10 uM
T2 sequence (Q92847 whole entry): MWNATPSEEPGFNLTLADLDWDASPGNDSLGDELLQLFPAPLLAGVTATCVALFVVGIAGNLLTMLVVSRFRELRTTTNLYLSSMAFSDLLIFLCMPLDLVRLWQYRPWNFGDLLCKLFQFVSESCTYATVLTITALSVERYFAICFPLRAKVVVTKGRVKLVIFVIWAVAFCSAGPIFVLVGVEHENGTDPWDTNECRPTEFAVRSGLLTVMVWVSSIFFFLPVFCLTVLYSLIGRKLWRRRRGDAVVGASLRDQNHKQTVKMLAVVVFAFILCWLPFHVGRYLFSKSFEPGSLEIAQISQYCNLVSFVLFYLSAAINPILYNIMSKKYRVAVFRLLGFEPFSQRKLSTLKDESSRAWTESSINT

[10] = Half life in Sprague-Dawley rat at 10 umol/kg, po; format: ADME, organism-based; settings: in vivo; how it was run: as §1
[11] = biological target: T2, Growth hormone secretagogue receptor type 1; experiment: Displacement of [125I]ghrelin from GHS receptor
[12] = test system: Liver microsomes; experiment: Intrinsic clearance in rat liver microsomes assessed per ug of protein; format: ADME, Microsome
[13] = biological target: Sodium channel protein type 5 subunit alpha (Homo sapiens, UniProt Q14524); experiment: Inhibition of human NaV1.5 expressed in CHO cells by IonWorks assay; format: cell-based
Chain of Sodium channel protein type 5 subunit alpha (Q14524 whole entry): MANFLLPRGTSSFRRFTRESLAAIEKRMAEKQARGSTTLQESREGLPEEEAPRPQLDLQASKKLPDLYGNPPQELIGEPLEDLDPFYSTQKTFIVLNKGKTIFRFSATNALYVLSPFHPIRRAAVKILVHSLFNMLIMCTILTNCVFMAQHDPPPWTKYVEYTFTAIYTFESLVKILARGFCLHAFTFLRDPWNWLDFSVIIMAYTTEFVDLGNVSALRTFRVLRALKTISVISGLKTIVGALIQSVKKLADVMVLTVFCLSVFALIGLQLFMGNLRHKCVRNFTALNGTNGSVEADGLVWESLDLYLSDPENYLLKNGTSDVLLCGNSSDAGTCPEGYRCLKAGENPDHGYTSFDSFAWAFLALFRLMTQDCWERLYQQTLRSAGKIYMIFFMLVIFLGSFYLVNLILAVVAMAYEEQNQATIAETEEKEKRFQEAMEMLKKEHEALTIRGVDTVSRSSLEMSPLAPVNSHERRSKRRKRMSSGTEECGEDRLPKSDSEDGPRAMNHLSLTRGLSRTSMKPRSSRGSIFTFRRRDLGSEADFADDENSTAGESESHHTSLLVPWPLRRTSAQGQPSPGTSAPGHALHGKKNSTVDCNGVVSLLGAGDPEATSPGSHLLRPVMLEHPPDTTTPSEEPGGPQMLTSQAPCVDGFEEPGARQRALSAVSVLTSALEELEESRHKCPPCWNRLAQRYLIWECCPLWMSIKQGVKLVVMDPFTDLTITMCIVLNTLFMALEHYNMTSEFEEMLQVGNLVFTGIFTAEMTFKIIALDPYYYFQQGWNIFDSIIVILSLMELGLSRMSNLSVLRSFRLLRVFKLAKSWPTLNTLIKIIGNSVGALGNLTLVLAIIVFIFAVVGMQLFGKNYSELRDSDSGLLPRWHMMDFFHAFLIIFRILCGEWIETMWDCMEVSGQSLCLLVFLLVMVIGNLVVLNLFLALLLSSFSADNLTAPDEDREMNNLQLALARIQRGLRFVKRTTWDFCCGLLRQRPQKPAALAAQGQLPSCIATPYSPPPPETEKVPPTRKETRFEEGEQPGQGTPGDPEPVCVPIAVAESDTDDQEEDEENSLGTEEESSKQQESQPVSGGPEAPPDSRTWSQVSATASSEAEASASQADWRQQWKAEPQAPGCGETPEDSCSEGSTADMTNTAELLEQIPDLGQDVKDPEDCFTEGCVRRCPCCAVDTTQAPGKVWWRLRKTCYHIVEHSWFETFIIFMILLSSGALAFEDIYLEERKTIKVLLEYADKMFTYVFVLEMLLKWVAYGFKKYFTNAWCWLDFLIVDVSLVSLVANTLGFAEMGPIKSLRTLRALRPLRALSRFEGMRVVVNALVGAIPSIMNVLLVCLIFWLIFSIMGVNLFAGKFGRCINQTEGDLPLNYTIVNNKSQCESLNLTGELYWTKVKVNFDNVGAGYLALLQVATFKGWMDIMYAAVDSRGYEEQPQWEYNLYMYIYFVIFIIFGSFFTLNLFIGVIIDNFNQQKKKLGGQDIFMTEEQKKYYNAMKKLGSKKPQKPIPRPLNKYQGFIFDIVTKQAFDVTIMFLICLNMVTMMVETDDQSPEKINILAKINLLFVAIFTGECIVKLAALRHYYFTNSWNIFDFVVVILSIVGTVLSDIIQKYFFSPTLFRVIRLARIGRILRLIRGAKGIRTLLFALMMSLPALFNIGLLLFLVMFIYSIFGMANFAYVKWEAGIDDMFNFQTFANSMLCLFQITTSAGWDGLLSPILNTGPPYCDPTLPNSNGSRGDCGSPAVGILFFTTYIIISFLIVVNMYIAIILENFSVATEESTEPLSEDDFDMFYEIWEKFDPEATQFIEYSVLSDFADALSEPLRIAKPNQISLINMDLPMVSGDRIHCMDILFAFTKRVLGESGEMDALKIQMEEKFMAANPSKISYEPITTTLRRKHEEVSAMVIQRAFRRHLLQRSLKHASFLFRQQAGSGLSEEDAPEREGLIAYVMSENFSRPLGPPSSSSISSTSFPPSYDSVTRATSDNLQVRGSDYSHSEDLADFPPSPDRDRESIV

[14] = biological target: T3, 5-hydroxytryptamine receptor 1A (Homo sapiens) (UniProt P08908); experiment: Activity at 5HT1A receptor
T3 sequence (whole entry): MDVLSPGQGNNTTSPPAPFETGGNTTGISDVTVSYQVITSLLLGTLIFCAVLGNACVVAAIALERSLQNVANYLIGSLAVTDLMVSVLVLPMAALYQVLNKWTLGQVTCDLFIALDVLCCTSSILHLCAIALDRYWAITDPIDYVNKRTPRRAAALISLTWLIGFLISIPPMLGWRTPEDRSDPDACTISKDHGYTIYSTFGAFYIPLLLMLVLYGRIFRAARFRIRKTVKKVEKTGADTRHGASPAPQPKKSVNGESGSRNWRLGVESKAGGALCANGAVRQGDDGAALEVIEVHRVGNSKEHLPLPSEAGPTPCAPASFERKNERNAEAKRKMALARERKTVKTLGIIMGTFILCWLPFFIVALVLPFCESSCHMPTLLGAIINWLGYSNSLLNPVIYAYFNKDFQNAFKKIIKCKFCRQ

[15] = Volume of distribution at steady state in Sprague-Dawley rat at 3 umol/kg, iv; format: ADME, organism-based; settings: in vivo, read-out: Vdss; how it was run: as §1
[16] = biological target: Voltage-gated inwardly rectifying potassium channel KCNH2 (Homo sapiens, UniProt Q12809); experiment: Inhibition of human ERG expressed in CHO cells by IonWorks HT assay; format: cell-based
Chain of Voltage-gated inwardly rectifying potassium channel KCNH2 (Q12809 whole entry): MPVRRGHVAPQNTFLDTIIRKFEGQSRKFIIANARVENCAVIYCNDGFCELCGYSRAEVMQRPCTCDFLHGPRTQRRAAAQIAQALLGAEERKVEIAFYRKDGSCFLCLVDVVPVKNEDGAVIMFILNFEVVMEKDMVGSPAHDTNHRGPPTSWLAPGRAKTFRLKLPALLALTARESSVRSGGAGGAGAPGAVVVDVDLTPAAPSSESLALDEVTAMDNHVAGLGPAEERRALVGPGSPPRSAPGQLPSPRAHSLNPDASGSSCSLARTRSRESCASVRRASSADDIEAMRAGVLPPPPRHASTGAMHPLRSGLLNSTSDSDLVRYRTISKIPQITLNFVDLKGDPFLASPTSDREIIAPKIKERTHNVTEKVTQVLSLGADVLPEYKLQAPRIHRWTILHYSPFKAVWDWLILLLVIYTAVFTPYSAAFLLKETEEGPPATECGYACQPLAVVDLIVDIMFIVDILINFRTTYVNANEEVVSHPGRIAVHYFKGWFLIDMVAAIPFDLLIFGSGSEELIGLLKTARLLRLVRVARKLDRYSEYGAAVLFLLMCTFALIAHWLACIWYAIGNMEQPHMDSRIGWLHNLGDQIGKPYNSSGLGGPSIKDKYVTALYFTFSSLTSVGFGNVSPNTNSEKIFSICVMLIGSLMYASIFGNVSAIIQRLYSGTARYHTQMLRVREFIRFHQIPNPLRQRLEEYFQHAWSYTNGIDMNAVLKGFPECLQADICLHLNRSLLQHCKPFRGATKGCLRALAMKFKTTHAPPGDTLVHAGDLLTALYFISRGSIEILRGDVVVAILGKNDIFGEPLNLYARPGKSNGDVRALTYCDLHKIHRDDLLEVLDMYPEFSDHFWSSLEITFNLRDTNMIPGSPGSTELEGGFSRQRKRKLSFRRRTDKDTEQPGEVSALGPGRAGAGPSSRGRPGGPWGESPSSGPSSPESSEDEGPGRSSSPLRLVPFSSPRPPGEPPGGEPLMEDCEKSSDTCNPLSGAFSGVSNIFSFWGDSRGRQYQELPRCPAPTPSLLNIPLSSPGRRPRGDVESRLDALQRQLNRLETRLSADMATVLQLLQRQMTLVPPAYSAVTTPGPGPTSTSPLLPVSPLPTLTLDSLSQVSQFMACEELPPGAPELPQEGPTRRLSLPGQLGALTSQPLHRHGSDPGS

[17] = test system: Rattus norvegicus; experiment: Dose normalized AUC in Sprague-Dawley rat at 3 umol/kg, iv; format: ADME, organism-based; settings: in vivo; how it was run: as §1
[18] = Tmax in Sprague-Dawley rat at 10 umol/kg, po; format: ADME, organism-based; settings: in vivo; how it was run: as §1
[19] = biological target: T1, Sodium-dependent dopamine transporter; experiment: Displacement of [125I]RTI-55 from DAT
[20] = biological target: T4, Alpha-2B adrenergic receptor (Homo sapiens) (UniProt P18089); experiment: Displacement of [3H]rauwolscine from adrenergic alpha2B receptor at 10 uM
T4 sequence (whole entry): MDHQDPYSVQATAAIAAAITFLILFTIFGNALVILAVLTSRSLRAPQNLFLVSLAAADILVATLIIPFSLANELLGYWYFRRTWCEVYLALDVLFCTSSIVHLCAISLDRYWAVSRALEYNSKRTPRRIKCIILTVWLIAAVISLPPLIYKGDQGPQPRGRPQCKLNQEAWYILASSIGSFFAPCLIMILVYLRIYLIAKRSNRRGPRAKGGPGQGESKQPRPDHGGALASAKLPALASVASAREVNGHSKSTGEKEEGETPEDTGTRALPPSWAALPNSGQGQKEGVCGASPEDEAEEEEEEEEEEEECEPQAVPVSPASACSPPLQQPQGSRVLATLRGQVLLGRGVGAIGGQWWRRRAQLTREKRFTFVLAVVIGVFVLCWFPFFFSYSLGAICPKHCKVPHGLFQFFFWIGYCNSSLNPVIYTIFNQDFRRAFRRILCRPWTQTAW

[21] = Clearance in Sprague-Dawley rat at 3 umol/kg, iv; format: ADME, organism-based; settings: in vivo; how it was run: as §1
[22] = Solubility of the compound; format: physicochemical
[23] = Oral bioavailability in Sprague-Dawley rat at 10 umol/kg; format: ADME, organism-based; settings: in vivo; how it was run: as §1
[24] = species on record: Homo sapiens; experiment: Displacement of [3H]nitrobenzylthioinosine from adenosine transporter at 10 uM
[25] = test system: Rattus norvegicus; experiment: Antinociceptive activity in formalin-challenged Sprague-Dawley rat assessed as latency in paw licking during phase 2 at […], po administered 3 hrs prior to formalin-challenge measured up to 15 to 35 mins post formalin challenge; format: functional, organism-based
How it was run: (§2)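 Sprague–Dawley rats (n = 9/group) were dosed by oral gavage 3 h before formalin, at 0, 19, 49 and 99 µmol/kg, as a nanosuspension in 1% PVP K30/0.2% SDS. Formalin was 100 µL of 2.0% injected s.c. into the dorsal left hind paw. Paw-licking time was scored over 35 min: phase 1 at 0–5 min, phase 2 at 15–35 min. Results were given as % of vehicle, with total plasma concentration as mean SD. Statistics were one-way ANOVA, then unpaired one-tailed t-test.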

[26] = test system: Rattus norvegicus; experiment: Antinociceptive activity in po dosed formalin-challenged Sprague-Dawley rat assessed as latency in paw licking during phase 1 administered 3 hrs prior to formalin-challenge measured up to 5 mins post formalin challenge; format: functional, organism-based; how it was run: as §2
[27] = biological target: T5, Cannabinoid receptor 1 (Homo sapiens, UniProt P21554); experiment: Displacement of [3H]SR141716A from CB1 receptor at 10 uM
T5 sequence (P21554 whole entry): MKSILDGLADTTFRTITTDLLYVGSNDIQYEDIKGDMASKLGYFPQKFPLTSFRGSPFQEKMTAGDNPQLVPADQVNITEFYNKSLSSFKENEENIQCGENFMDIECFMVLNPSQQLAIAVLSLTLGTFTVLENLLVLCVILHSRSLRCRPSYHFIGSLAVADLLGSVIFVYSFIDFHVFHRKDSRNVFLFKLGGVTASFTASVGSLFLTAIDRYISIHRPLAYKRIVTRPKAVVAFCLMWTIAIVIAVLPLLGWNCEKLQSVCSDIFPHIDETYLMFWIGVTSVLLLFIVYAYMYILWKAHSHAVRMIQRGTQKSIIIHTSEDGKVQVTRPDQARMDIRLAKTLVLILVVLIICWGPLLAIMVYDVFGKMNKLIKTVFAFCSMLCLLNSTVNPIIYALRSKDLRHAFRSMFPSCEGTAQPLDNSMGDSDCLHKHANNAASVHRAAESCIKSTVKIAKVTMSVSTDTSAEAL

[28] = test system: Plasma; experiment: Plasma concentration in formalin-challenged Sprague-Dawley rat at 49 umol/kg, po administered 3 hrs prior to formalin-challenge measured up to 5 mins post formalin challenge; format: ADME, organism-based; settings: in vivo; how it was run: as §2
[29] = biological target: T6, C-C chemokine receptor type 1 (Homo sapiens) (UniProt P32246); experiment: Increase in [125I]MIP-1alpha binding to CCR1 at 10 uM
T6 sequence (whole entry): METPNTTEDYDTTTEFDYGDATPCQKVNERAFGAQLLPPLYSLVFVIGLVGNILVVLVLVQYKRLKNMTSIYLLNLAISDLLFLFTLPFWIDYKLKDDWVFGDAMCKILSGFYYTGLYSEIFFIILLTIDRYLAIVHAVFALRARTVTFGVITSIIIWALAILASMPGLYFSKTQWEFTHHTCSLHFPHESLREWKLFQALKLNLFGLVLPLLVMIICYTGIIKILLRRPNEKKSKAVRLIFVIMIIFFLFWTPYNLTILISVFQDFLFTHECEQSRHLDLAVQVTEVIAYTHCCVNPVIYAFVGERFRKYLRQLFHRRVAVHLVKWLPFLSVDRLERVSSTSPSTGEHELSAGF

[30] = test system: Rattus norvegicus; experiment: Antinociceptive activity in formalin-challenged Sprague-Dawley rat assessed as latency in paw licking during phase 1 at 49 umol/kg, po administered 3 hrs prior to formalin-challenge measured up to 5 mins post formalin challenge relative to control; format: functional; how it was run: as §2
[31] = biological target: T5, Cannabinoid receptor 1; experiment: Displacement of [3H]SR141716A from CB1 receptor
[32] = biological target: T5, Cannabinoid receptor 1; experiment: Agonist activity at CB1 receptor by [35gammaS]GTP incorporation assay; format: functional
[33] = Displacement of [3H]nitrobenzylthioinosine from adenosine transporter; set-up: species or system Homo sapiens

Compound | AUC/dose [1] [kg·h/L] | CLint [3] [µL/min/mg] | half-life [4] [h] | Cmax [5] [nM] | Activity [6] | IC50 [8] [µM] | half-life [10] [h] | CLint [12] [µL/min/mg] | IC50 [13] [µM] | Activity [14] | Vd [15] [L/kg] | IC50 [16] [µM] | AUC/dose [17] [kg·h/L] | Tmax [18] [h] | clearance [21] [mL/min/kg] | solubility [22] [µM] | bioavailability [23] [%] | further results
O=C(N[C@@H]1COc2cccc(-c3ccc(CO)nc3)c2C1)c1ccc(OCC(F)(F)F)nc1 | 0.27 | 10 | 3.8 | 380 | inactive | 0.158 | 3.5 | < 10 | 6.31 | inactive | 11 | 10 | 0.4 | 1.5 | 42.2 | 58 (≈ 26.6 µg/mL) | 66.3 | Activity [2]: inactive; inhibition [7]: 80%; inhibition [9]: 98%; IC50 [11]: 0.2 µM; IC50 [19]: 2 µM; inhibition [20]: 55%
COc1cnc(-c2cccc3c2C[C@H](NC(=O)c2ccc(COCC(F)(F)F)nc2)CO3)cn1 | 0.3 | < 10 | 2.2 | 300 | inactive | 0.0794 | 4.8 | < 10 | 12.6 | inactive | 4.2 | 12.6 | 0.6 | 2.5 | 25 | 34 (≈ 16.1 µg/mL) | 44 | inhibition [24]: 66%; Activity [25]: inactive; Activity [26]: Dose-dependent effect; inhibition [27]: 55%; concentration [28]: 5000 nM; Activity [29]: 127%; Activity [30]: 66%; IC50 [31]: 5 µM; Activity [32]: inactive; IC50 [33]: 1.8 µM
